Results from ChEMBL document CHEMBL1275449, “Potent in vitro antifungal activities of naturally occurring acetylenic acids” (Antimicrob Agents Chemother, 2008).
The source made the active and inactive calls.

Assays:
Format in all cases: functional, organism-based
Candida albicans [1] = experiment: Antifungal activity against Candida albicans ATCC 90028 at 198.1 uM after 48 hrs by CLSI method
In short: (§1)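 Candida inocula came from 24–72-h SD agar colonies suspended in saline. They were diluted by OD630 standard curve into RPMI 1640 (0.2% dextrose, 0.03% glutamine, 0.165 M MOPS, pH 7.0) to 1.5 × 10³ CFU/ml. Compounds were run as 11 twofold dilutions in 20% DMSO-saline, in duplicate, at 35°C for 48 h, with OD530 read before and after. Percent growth at the top concentration, IC50, MIC, and MFC (SD agar plating) were derived.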

Nakaseomyces glabratus [2] = experiment: Antifungal activity against Candida glabrata ATCC 90030 at 198.1 uM after 48 hrs by CLSI method; in short: as §1
Candida parapsilosis [3] = experiment: Antifungal activity against Candida parapsilosis ATCC 22019 at 198.1 uM after 48 hrs by CLSI method
In short: (§2)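 Yeast suspensions made from 3-5 colonies off 24-72 h SD agar plates in saline. They were diluted by OD630 standard curve in RPMI 1640 (0.2% dextrose, 0.03% glutamine, 0.165 M MOPS, pH 7.0) to 1.5 × 10³ CFU/ml. Twofold dilutions (11 concentrations, 20% DMSO-saline) run in duplicate. OD530 read before and after 35°C, 48 h. Line values are top test concentrations; no-growth endpoints give MIC/MFC.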

Candida albicans [4] = experiment: Antifungal activity against Candida albicans ATCC 32354 at 198.1 uM after 48 hrs by CLSI method; in short: as §1
Aspergillus fumigatus [5] = experiment: Antifungal activity against Aspergillus fumigatus ATCC 90906 at 198.1 uM after 48 hrs by CLSI method
Aspergillus fumigatus [6] = experiment: Antifungal activity against Aspergillus fumigatus ATCC 204305 at 169.8 uM after 48 hrs by CLSI method
Cryptococcus neoformans [7] = experiment: Antifungal activity against Cryptococcus neoformans ATCC 66031 at 169.8 uM after 72 hrs by CLSI method
In short: (§3)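 SD broth replaced RPMI because growth in RPMI was poor; other CLSI conditions were kept. Inoculum was 1.5 × 10³ CFU/ml from colonies on SD agar, checked by plating. Twofold serial dilutions (11 concentrations) in 20% DMSO-saline were tested in duplicate. OD530 was read before and after incubation at 35°C for 72 h. Percent growth gave IC50; the MIC is the lowest concentration with no detectable growth.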

Candida albicans [8] = experiment: Antifungal activity against Fluconazole resistant Candida albicans isolate 1 at 169.8 uM after 48 hrs by CLSI method
In short: (§4)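 Candida in CLSI broth microdilution. Saline colony suspension set to 1.5 × 10³ CFU/ml (final) in MOPS-buffered RPMI 1640, pH 7.0. Test agent given as twofold serial dilutions in 20% DMSO-saline, duplicate wells. 35°C for 48 h. Growth read as OD530 before and after incubation. Percent inhibition scored at the highest test concentration.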

Aspergillus niger [9] = experiment: Antifungal activity against Aspergillus niger ATCC 16404 at 169.8 uM after 48 hrs by CLSI method
Candida albicans [10] = experiment: Antifungal activity against Candida albicans ATCC 200955 at 169.8 uM after 48 hrs by CLSI method; in short: as §1
Nakaseomyces glabratus [11] = experiment: Antifungal activity against Candida glabrata ATCC 90030 at 169.8 uM after 48 hrs by CLSI method; in short: as §1
[12] = system: Trichophyton mentagrophytes; experiment: Antifungal activity against Trichophyton mentagrophytes ATCC MYA-4439 at 168.9 uM after 5 days by CLSI method
Aspergillus niger [13] = experiment: Antifungal activity against Aspergillus niger ATCC 16404 at 168.9 uM after 48 hrs by CLSI method
Candida albicans [14] = experiment: Antifungal activity against Fluconazole resistant Candida albicans isolate 17 at 168.9 uM after 48 hrs by CLSI method; in short: as §4
Candida parapsilosis [15] = experiment: Antifungal activity against Candida parapsilosis ATCC 22019 at 168.9 uM after 48 hrs by CLSI method; in short: as §2
Candida albicans [16] = experiment: Antifungal activity against Candida albicans ATCC 90028 at 168.9 uM after 48 hrs by CLSI method; in short: as §1
Aspergillus flavus = experiment: Antifungal activity against Aspergillus flavus ATCC 204304 at 187.7 uM after 48 hrs by CLSI method
Candida albicans [17] = experiment: Antifungal activity against Candida albicans ATCC 14053 at 187.7 uM after 48 hrs by CLSI method
Candida parapsilosis [18] = experiment: Antifungal activity against Candida parapsilosis ATCC 22019 at 187.7 uM after 48 hrs by CLSI method; in short: as §2
Cryptococcus neoformans [19] = experiment: Antifungal activity against Cryptococcus neoformans ATCC 90113 at 187.7 uM after 72 hrs by CLSI method; in short: as §3
Nakaseomyces glabratus [20] = experiment: Antifungal activity against Candida glabrata ATCC 90030 at 187.7 uM after 48 hrs by CLSI method; in short: as §1
Candida albicans [21] = experiment: Antifungal activity against Fluconazole resistant Candida albicans isolate 1 at 187.7 uM after 48 hrs by CLSI method; in short: as §4
Pichia kudriavzevii = experiment: Antifungal activity against Candida krusei ATCC 6258 at 187.7 uM after 48 hrs by CLSI method; in short: as §2
Nakaseomyces glabratus [22] = experiment: Antifungal activity against Candida glabrata ATCC 90030 at 9.4 uM after 48 hrs by CLSI method; in short: as §4
Candida albicans [23] = experiment: Antifungal activity against Candida albicans ATCC 14053 at 9.4 uM after 48 hrs by CLSI method; in short: as §4
Candida parapsilosis [24] = experiment: Antifungal activity against Candida parapsilosis ATCC 22019 at 9.4 uM after 48 hrs by CLSI method; in short: as §4
Candida albicans [25] = experiment: Antifungal activity against Candida albicans ATCC 200955 at 9.4 uM after 48 hrs by CLSI method; in short: as §4
Aspergillus niger [26] = experiment: Antifungal activity against Aspergillus niger ATCC 16404 at 9.4 uM after 48 hrs by CLSI method
In short: (§5)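 Aspergillus growth on 1–6-week potato dextrose slants scraped and Miracloth-filtered. Inoculum sized by OD630 curve to 2.7 × 10⁴ CFU/ml (final) in 5% Alamar blue-RPMI 1640 (MOPS, pH 7.0). Duplicate twofold dilutions from 20% DMSO-saline. 35°C for 48 h. Fluorescence 544/590 nm read before and after. Percent inhibition taken at the highest test concentration.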

Candida albicans [27] = experiment: Antifungal activity against Fluconazole resistant Candida albicans isolate 17 at 9.4 uM after 48 hrs by CLSI method; in short: as §4
Trichophyton rubrum = experiment: Antifungal activity against Trichophyton rubrum ATCC MYA-4438 at 9.4 uM after 5 days by CLSI method
In short: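 Trichophyton growth scraped from 1–6-week potato dextrose slants and filtered through Miracloth. Inoculum 2.7 × 10⁴ CFU/ml (final) in 5% Alamar blue-RPMI 1640 buffered with MOPS, pH 7.0. Duplicate twofold dilutions from 20% DMSO-saline. Incubated 35°C for 5 days. Fluorescence read at 544 nm excitation, 590 nm emission. Inhibition assessed at the highest test concentration.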

Candida tropicalis = experiment: Antifungal activity against Candida tropicalis ATCC 750 at 9.4 uM after 48 hrs by CLSI method; in short: as §4
Aspergillus fumigatus [28] = experiment: Antifungal activity against Aspergillus fumigatus ATCC 204305 at 9.4 uM after 48 hrs by CLSI method; in short: as §5

Measured: Activity

CCCCCCCCCC#CCCCCC(=O)O
inactive: Candida albicans [1] | Nakaseomyces glabratus [2] | Candida parapsilosis [3] | Candida albicans [4] | Aspergillus fumigatus [5]

CCCCCCCCCCCCC#CCCCCC(=O)O [6-NONADECYNOIC ACID]
inactive: Aspergillus fumigatus [6] | Cryptococcus neoformans [7] | Candida albicans [8] | Aspergillus niger [9] | Candida albicans [10] | Nakaseomyces glabratus [11]

CCCCCC#CCC#CCC#CCC#CCCCC(=O)O
inactive: [12] | Aspergillus niger [13] | Candida albicans [14] | Candida parapsilosis [15] | Candida albicans [16]

CCCCCCCCCCC#CCCCCC(=O)O
inactive: Aspergillus flavus | Candida albicans [17] | Candida parapsilosis [18] | Cryptococcus neoformans [19] | Nakaseomyces glabratus [20] | Candida albicans [21] | Pichia kudriavzevii

CC(=O)N1CCN(c2ccc(OCC3COC(Cn4ccnc4)(c4ccc(Cl)cc4Cl)O3)cc2)CC1 (configuration not stated) [KETOCONAZOLE]
inactive: Nakaseomyces glabratus [22] | Candida albicans [23] | Candida parapsilosis [24] | Candida albicans [25] | Aspergillus niger [26] | Candida albicans [27] | Trichophyton rubrum | Candida tropicalis | Aspergillus fumigatus [28]
